The source made the active and inactive calls. The rule behind the calls is not given here.
Tests used:
[1] = target: Amyloid-beta precursor protein (Homo sapiens) (UniProt P05067); test: Binding affinity to amyloid beta plaques in Alzheimer patient brain at 370 KBq/100 ul after 1 hr by autoradiographic analysis; conditions: tested as the 18F-labelled form
[2] = Displacement of [125I]-IMPY from amyloid beta (1 to 42) fibrils after 2 hrs by gamma-counting analysis
In short: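 Competition binding with aggregated Aβ1-42 fibrils and [125I]IMPY (60000−100000 cpm/100 μL) in 0.05% BSA (1 mL total); inhibitors 10⁻⁴−10^−8.5 M in ethanol. Incubated 37 °C for 2 h, then GF/B vacuum filtration with PBS (0.02 M, pH 7.4) washes and γ counting. Three repeats; IC50 converted to Ki by Cheng−Prusoff.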

Mus musculus [3] = species on record: Mus musculus; test: Binding affinity to amyloid beta plaques in transgenic C57BL6 mouse cortex expressing APP Swedish mutant/PSEN1 at 370 KBq/100 ul after 1 hr by autoradiographic analysis; conditions: tested as the 18F-labelled form
In short: (§1)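 Paraffin brain sections from 12-month-old Tg mice (C57BL6, APPswe/PSEN1) and age-matched controls, deparaffinized through xylene and graded ethanol, then PBS (0.2 M, pH 7.4) 30 min. Incubated with 18F tracer (370 KBq per 100 μL) 1 h at room temperature, washed in 40% EtOH, rinsed in water, then phosphor plate exposure 2 h. The same sections were afterwards stained with 0.125% thioflavin S in 10% EtOH for 3 min and washed in 40% EtOH.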

Mus musculus [4] = species on record: Mus musculus; test: Binding affinity to amyloid beta plaques in transgenic C57BL6 mouse hippocampus expressing APP Swedish mutant/PSEN1 at 370 KBq/100 ul after 1 hr by autoradiographic analysis; type: tissue-based; conditions: tested as the 18F-labelled form; in short: as §1
Mus musculus [5] = species on record: Mus musculus; test: Binding affinity to amyloid beta plaques in transgenic C57BL6 mouse cortex expressing APP Swedish mutant/PSEN1 at 370 KBq/100 ul after 1 hr by thioflavinS-staining method; conditions: tested as the 18F-labelled form; in short: as §1
Mus musculus [6] = species on record: Mus musculus; test: Binding affinity to amyloid beta plaques in transgenic C57BL6 mouse hippocampus expressing APP Swedish mutant/PSEN1 at 370 KBq/100 ul after 1 hr by thioflavinS-staining method; type: tissue-based; conditions: tested as the 18F-labelled form; in short: as §1
Mus musculus [7] = test: Binding affinity to amyloid beta plaques in transgenic C57BL6 mouse cortex expressing APP Swedish mutant/PSEN1 at 19.2 MBq, iv after 30 mins by thioflavinS-staining method; type: functional, organism-based; conditions: 19.2 M, tested as the 18F-labelled form
Mus musculus [8] = test: Binding affinity to amyloid beta plaques in transgenic C57BL6 mouse cortex expressing APP Swedish mutant/PSEN1 at 19.2 MBq, iv after 30 mins by autoradiographic analysis; type: functional, organism-based; conditions: 19.2 M, tested as the 18F-labelled form
In short: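 Ex vivo: Tg mouse (C57BL6, APPswe/PSEN1) given 19.2 MBq tracer in saline via tail vein; decapitated 30 min later. Brain frozen in liquid nitrogen, 20 μm sections cut and exposed to a phosphor plate for 5 h.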

Brain = test: Ratio of drug uptake in brain at 2 mins to drug uptake in brain at 60 mins in iv dosed ICR mouse; type: ADME, organism-based; conditions: in vivo

Chain of Amyloid-beta precursor protein (Homo sapiens) (P05067 whole entry): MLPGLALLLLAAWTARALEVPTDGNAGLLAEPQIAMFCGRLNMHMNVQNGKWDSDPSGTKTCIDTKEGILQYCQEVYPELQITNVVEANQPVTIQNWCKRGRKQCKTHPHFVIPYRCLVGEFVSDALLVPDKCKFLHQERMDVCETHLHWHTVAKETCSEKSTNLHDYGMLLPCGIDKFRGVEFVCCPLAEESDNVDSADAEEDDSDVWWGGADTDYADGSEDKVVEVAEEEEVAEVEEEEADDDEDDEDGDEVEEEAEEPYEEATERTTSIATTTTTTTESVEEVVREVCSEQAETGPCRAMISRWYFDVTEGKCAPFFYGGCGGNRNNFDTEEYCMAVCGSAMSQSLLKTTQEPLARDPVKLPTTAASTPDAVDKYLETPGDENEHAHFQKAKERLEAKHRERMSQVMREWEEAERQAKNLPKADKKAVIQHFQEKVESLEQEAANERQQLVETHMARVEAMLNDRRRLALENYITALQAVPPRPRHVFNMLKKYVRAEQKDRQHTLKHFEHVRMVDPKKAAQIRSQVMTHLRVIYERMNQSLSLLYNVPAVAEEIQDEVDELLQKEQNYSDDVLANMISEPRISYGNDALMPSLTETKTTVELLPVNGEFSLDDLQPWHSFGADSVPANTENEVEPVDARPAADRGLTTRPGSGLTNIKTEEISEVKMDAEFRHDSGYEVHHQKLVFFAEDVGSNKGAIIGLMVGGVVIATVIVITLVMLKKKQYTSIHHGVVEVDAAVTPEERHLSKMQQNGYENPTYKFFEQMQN

Activity [1] | Ki [2] [nM] | Activity (Mus musculus [3]) | Activity (Mus musculus [4]) | Activity (Mus musculus [5]) | Activity (Mus musculus [6]) | Activity (Mus musculus [7]) | Activity (Mus musculus [8]) | Ratio (Brain) | SMILES
Active | 8 | Active | Active | Active | Active | Active | Active | – | CNc1ccc(-c2nc3cc(OCCF)ccc3o2)cn1
– | 6.7 | – | – | – | – | – | – | 3.13 | CNc1ccc(/C=C/c2ccc(OCCOCCOCC[18F])cc2)cc1 [FLORBETABEN F18]

— ChEMBL document CHEMBL2177098, “Synthesis and evaluation of novel ¹⁸F labeled 2-pyridinylbenzoxazole and 2-pyridinylbenzothiazole derivatives as ligands for positron emission tomography (PET) imaging of β-amyloid plaques” (J Med Chem, 2012)
